In brackets after ≈: the same amount, converted by molar mass.
How the values were obtained:
Format in all cases: functional
Staphylococcus aureus [1] = test: Antibacterial activity against Staphylococcus aureus 9537 by two-fold serial dilution technique
In short: (§1)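 MIC read as µg/mL from twofold serial dilutions of each compound in nutrient broth, tested against the named strain.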

Proteus vulgaris = test: Antibacterial activity against Proteus vulgaris 9716 by two-fold serial dilution technique; in short: as §1
Proteus mirabilis = test: Antibacterial activity against Proteus mirabilis 9900 by two-fold serial dilution technique; in short: as §1
Streptococcus pneumoniae = test: Antibacterial activity against Streptococcus pneumoniae 9585 by two-fold serial dilution technique; in short: as §1
Escherichia coli = test: Antibacterial activity against Escherichia coli 15119 by two-fold serial dilution technique; in short: as §1
Streptococcus pyogenes [2] = test: Antibacterial activity against Streptococcus pyogenes 9604 by two-fold serial dilution technique; in short: as §1
Staphylococcus aureus [3] = test: Antibacterial activity against penicillin-resistant Staphylococcus aureus 9606 by two-fold serial dilution technique
In short: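 MIC (µg/mL) was determined by twofold serial dilution in nutrient broth against penicillin-resistant S. aureus 9606.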

Streptococcus pyogenes [4] = test: Antibacterial activity against Streptococcus pyogenes A9604 infected in mouse assessed as mouse survival administered intramuscularly at 1 hr post-infection measured for 5 days; settings: A9604, im, read-out: PD50
In short: (§2)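 Mice were challenged intraperitoneally with about 1.3 × 10^3 S. pyogenes A9604 per mouse, diluted in brain heart infusion broth to give a uniform lethal infection. Fourfold compound dilutions were given intramuscularly or orally at 1 and 3.5 h postinfection. Survivors were followed for 5 days. PD50 is the total dose (mg/kg) protecting 50% of mice, calculated by the Spearman-Kärber method.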

Streptococcus pyogenes [5] = test: Antibacterial activity against Streptococcus pyogenes A9604 infected in po dosed mouse assessed as mouse survival administered at 3.5 hrs post-infection measured for 5 days; settings: read-out: PD50; in short: as §2

Row | Compound | MIC (Staphylococcus aureus [1]) [mg/L] | MIC (Proteus vulgaris) [mg/L] | MIC (Proteus mirabilis) [mg/L] | MIC (Streptococcus pneumoniae) [mg/L] | MIC (Escherichia coli) [mg/L] | MIC (Streptococcus pyogenes [2]) [mg/L] | MIC (Staphylococcus aureus [3]) [mg/L] | ED50 (Streptococcus pyogenes [4]) [mg/kg] | ED50 (Streptococcus pyogenes [5]) [mg/kg]
1 | CC1(C)N=C(c2ccccc2)C(=O)N1[C@@H]1C(=O)N2[C@@H]1[S@+]([O-])C(C)(C)[C@@H]2C(=O)O | > 8 | > 125 | > 125 | 1 (≈ 2.48 µM) | > 125 | 1 (≈ 2.48 µM) | > 125 | – | –
2 | CC1(C)N[C@H](c2ccccc2)C(=O)N1[C@@H]1C(=O)N2[C@@H]1[S@+]([O-])C(C)(C)[C@@H]2C(=O)O | 1 (≈ 2.47 µM) | 1 (≈ 2.47 µM) | 1 (≈ 2.47 µM) | 0.13 (≈ 0.321 µM) | 8 (≈ 19.7 µM) | 0.13 (≈ 0.321 µM) | > 125 | 3.1 | 9.4
3 | CC1(C)N[C@H](c2ccccc2)C(=O)N1[C@@H]1C(=O)N2[C@@H]1[S@@+]([O-])C(C)(C)[C@@H]2C(=O)O | 4 (≈ 9.86 µM) | 4 (≈ 9.86 µM) | 4 (≈ 9.86 µM) | 0.5 (≈ 1.23 µM) | 32 (≈ 78.9 µM) | 0.5 (≈ 1.23 µM) | > 125 | 9.6 | > 25
4 | CC1(C)S[C@@H]2[C@H](N3C(=O)[C@@H](c4ccccc4)NC3(C)C)C(=O)N2[C@H]1C(=O)O [HETACILLIN] | 0.016 (≈ 0.0411 µM) | 0.13 (≈ 0.334 µM) | 0.13 (≈ 0.334 µM) | 0.004 (≈ 0.0103 µM) | 1 (≈ 2.57 µM) | 0.004 (≈ 0.0103 µM) | > 125 | 0.2 | 0.3
